Test results published in ChEMBL document CHEMBL1153716, “Constrained peptidomimetics reveal detailed geometric requirements of covalent prolyl oligopeptidase inhibitors” (J Med Chem, 2009).
The source made the active and inactive calls. The rule behind the calls is not given here.

Key:
[1] = biological target: T1, Prolyl endopeptidase (Homo sapiens) (UniProt P48147); assay: Inhibition of prolyl oligopeptidase in human astrocyte derived cell extracts assessed as blockade of Z-Gly-Pro-AMC substrate hydrolysis at 100 uM by fluorimetric assay
T1 sequence (whole entry): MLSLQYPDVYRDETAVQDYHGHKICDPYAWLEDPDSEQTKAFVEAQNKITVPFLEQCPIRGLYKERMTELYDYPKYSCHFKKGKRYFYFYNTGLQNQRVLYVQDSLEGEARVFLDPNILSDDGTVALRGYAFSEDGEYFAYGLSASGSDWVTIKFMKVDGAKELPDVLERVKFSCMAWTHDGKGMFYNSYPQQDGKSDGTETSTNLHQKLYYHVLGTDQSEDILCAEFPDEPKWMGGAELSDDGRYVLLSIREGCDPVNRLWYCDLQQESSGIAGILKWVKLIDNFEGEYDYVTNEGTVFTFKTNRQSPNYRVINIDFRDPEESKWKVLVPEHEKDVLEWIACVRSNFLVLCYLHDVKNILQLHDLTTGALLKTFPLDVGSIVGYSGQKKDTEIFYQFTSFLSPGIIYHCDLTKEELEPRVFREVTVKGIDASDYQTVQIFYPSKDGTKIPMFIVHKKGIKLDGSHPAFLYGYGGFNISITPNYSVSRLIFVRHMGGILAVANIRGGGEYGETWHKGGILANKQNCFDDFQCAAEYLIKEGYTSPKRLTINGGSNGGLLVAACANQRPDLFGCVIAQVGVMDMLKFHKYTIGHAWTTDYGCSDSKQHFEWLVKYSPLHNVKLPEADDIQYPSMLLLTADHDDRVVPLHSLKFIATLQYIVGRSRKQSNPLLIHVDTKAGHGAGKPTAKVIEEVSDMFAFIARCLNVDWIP
Summary of the method: (§1)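 Confluent human glioblastoma (LN18, LN229, LNZ308), brain endothelial HCEC, or lung PO03 and skin PG98/5 fibroblasts extracted in PBS with 0.1% Triton X-100. Compound was diluted from methanol stock into water and preincubated 5-10 min at room temperature. Z-Gly-Pro-AMC was then added and read by fluorescence. Duplicate wells.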

[2] = biological target: T1, Prolyl endopeptidase (Homo sapiens); assay: Inhibition of prolyl oligopeptidase in human brain derived endothelial cell extracts assessed as blockade of Z-Gly-Pro-AMC substrate hydrolysis at 100 uM by fluorimetric assay; format: cell-free; summary of the method: as §1
[3] = biological target: T1, Prolyl endopeptidase (Homo sapiens); assay: Inhibition of prolyl oligopeptidase in human fibroblast extracts assessed as blockade of Z-Gly-Pro-AMC substrate hydrolysis at 100 uM by fluorimetric assay; summary of the method: as §1
[4] = biological target: Dipeptidyl peptidase 4 (Homo sapiens) (UniProt P27487); assay: Inhibition of DPP4 in human astrocyte derived cell extracts assessed as blockade of Gly-Pro-AMC substrate hydrolysis at 100 uM by fluorimetric assay
Summary of the method: (§2)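 Confluent human cells (glioblastoma LN18, LN229, LNZ308; brain endothelial HCEC; lung PO03 or skin PG98/5 fibroblasts) grown in DMEM with 4.5 g/L glucose and 10% FCS, then lysed in PBS (pH 7.2-7.4) containing 0.1% Triton X-100. Compound was diluted from methanol stock into water and preincubated 5-10 min at room temperature. Gly-Pro-AMC was then added. Duplicate wells.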

[5] = biological target: Dipeptidyl peptidase 4 (Homo sapiens) (UniProt P27487); assay: Inhibition of DPP4 in human brain derived endothelial cell extracts assessed as blockade of Gly-Pro-AMC substrate hydrolysis at 100 uM by fluorimetric assay; format: cell-free; summary of the method: as §2
[6] = biological target: Dipeptidyl peptidase 4 (Homo sapiens) (UniProt P27487); assay: Inhibition of DPP4 in human fibroblast extracts assessed as blockade of Gly-Pro-AMC substrate hydrolysis at 100 uM by fluorimetric assay; summary of the method: as §2
[7] = biological target: T1, Prolyl endopeptidase (Homo sapiens); assay: Inhibition of prolyl oligopeptidase in intact human astrocyte derived cells assessed as blockade of Z-Gly-Pro-AMC substrate hydrolysis at 100 uM by fluorimetric assay
Summary of the method: (§3)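 Intact confluent human glioblastoma (LN18, LN229, LNZ308), brain endothelial HCEC, or lung PO03 and skin PG98/5 fibroblast monolayers in PBS (pH 7.2-7.4), cells grown beforehand in DMEM with 10% FCS. Compound was diluted from methanol stock into water and preincubated 5-10 min at room temperature. Z-Gly-Pro-AMC was then added and read fluorimetrically. Duplicate wells.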

[8] = biological target: T1, Prolyl endopeptidase (Homo sapiens); assay: Inhibition of prolyl oligopeptidase in intact human brain derived endothelial cells assessed as blockade of Z-Gly-Pro-AMC substrate hydrolysis at 100 uM by fluorimetric assay; format: cell-based; conditions: Endothelial cell; summary of the method: as §3
[9] = biological target: T1, Prolyl endopeptidase (Homo sapiens); assay: Inhibition of prolyl oligopeptidase in intact human fibroblasts assessed as blockade of Z-Gly-Pro-AMC substrate hydrolysis at 100 uM by fluorimetric assay; summary of the method: as §3
[10] = biological target: Dipeptidyl peptidase 4 (Homo sapiens) (UniProt P27487); assay: Inhibition of DPP4 in intact human astrocyte derived cells assessed as blockade of Gly-Pro-AMC substrate hydrolysis at 100 uM by fluorimetric assay
Summary of the method: (§4)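 Confluent intact human glioblastoma (LN18, LN229, LNZ308), brain endothelial HCEC, or lung PO03 and skin PG98/5 fibroblast monolayers kept in PBS (pH 7.2-7.4) without detergent. Compound was diluted from methanol stock into water and preincubated 5-10 min at room temperature. Gly-Pro-AMC was then added and hydrolysis read by fluorescence. Duplicate wells.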

[11] = biological target: Dipeptidyl peptidase 4 (Homo sapiens) (UniProt P27487); assay: Inhibition of DPP4 in intact human brain derived endothelial cells assessed as blockade of Gly-Pro-AMC substrate hydrolysis at 100 uM by fluorimetric assay; format: cell-based; conditions: Endothelial cell; summary of the method: as §4
[12] = biological target: Dipeptidyl peptidase 4 (Homo sapiens) (UniProt P27487); assay: Inhibition of DPP4 in intact human fibroblasts assessed as blockade of Gly-Pro-AMC substrate hydrolysis at 100 uM by fluorimetric assay; summary of the method: as §4
[13] = biological target: T2, Prolyl endopeptidase (Homo sapiens, UniProt P48147); assay: Inhibition of prolyl oligopeptidase in intact human LN229 cells assessed as blockade of Z-Gly-Pro-AMC substrate hydrolysis by fluorimetric assay; format: cell-based
T2 sequence (P48147 whole entry): T1 sequence (whole entry)

[14] = biological target: T2, Prolyl endopeptidase; assay: Inhibition of prolyl oligopeptidase in human LN229 cell extracts assessed as blockade of Z-Gly-Pro-AMC substrate hydrolysis by fluorimetric assay
[15] = biological target: T2, Prolyl endopeptidase; assay: Inhibition of prolyl oligopeptidase in intact human LNZ308 cells assessed as blockade of Z-Gly-Pro-AMC substrate hydrolysis by fluorimetric assay; format: cell-based
[16] = biological target: T2, Prolyl endopeptidase; assay: Inhibition of prolyl oligopeptidase in human LNZ308 cell extracts assessed as blockade of Z-Gly-Pro-AMC substrate hydrolysis by fluorimetric assay
[17] = biological target: T2, Prolyl endopeptidase; assay: Inhibition of prolyl oligopeptidase in intact human HCEC cells assessed as blockade of Z-Gly-Pro-AMC substrate hydrolysis by fluorimetric assay; format: cell-based
[18] = biological target: T2, Prolyl endopeptidase; assay: Inhibition of prolyl oligopeptidase in human HCEC cell extracts assessed as blockade of Z-Gly-Pro-AMC substrate hydrolysis by fluorimetric assay; format: cell-free

Chain of Dipeptidyl peptidase 4 (Homo sapiens) (P27487 whole entry, looked up): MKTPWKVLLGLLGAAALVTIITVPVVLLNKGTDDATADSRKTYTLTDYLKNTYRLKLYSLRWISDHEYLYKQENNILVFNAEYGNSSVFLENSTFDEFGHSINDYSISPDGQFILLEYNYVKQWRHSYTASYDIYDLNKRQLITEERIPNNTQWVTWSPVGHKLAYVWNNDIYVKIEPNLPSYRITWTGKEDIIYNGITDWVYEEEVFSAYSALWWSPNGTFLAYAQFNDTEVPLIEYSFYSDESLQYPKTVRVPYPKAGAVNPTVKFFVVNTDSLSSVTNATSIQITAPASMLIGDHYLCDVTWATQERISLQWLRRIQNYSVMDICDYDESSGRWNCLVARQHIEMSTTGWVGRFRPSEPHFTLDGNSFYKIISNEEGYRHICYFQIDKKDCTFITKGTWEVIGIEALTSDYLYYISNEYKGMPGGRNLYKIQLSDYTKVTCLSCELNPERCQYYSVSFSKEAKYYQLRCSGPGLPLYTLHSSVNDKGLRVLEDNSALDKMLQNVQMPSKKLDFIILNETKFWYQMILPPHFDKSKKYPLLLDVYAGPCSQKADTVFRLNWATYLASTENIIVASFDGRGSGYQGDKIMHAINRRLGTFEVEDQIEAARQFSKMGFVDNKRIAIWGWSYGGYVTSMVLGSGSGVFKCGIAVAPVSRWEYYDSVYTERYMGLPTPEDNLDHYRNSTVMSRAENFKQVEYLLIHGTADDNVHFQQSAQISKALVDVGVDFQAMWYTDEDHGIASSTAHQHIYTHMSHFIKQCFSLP

| inhibition [1] | inhibition [2] | inhibition [3] | inhibition [4] | inhibition [5] | inhibition [6] | inhibition [7] | inhibition [8] | inhibition [9] | inhibition [10] | inhibition [11] | inhibition [12] | IC50 [13] [nM] | IC50 [14] [nM] | IC50 [15] [nM] | IC50 [16] [nM] | IC50 [17] [nM] | IC50 [18] [nM] | Structure (SMILES) |
| --- | --- | --- | --- | --- | --- | --- | --- | --- | --- | --- | --- | --- | --- | --- | --- | --- | --- | --- |
| 10% | 10% | inactive | inactive | inactive | inactive | inactive | inactive | inactive | inactive | inactive | inactive | – | – | – | – | – | – | N#C[C@H]1CS[C@@H]2C[C@H](NC(=O)OCc3ccccc3)C(=O)N12 |
| inactive | inactive | inactive | inactive | inactive | inactive | inactive | inactive | inactive | inactive | inactive | inactive | – | – | – | – | – | – | NC(=O)[C@@H]1CS[C@H]2C[C@@H](NC(=O)OCc3ccccc3)C(=O)N21 |
| inactive | inactive | 10% | inactive | inactive | inactive | inactive | inactive | 10% | inactive | inactive | inactive | – | – | – | – | – | – | COC(=O)[C@@H]1CS[C@H]2C[C@@H](NC(=O)OCc3ccccc3)C(=O)N21 |

The next lines start with the compound.

| Structure (SMILES) | inhibition [1] | inhibition [2] | inhibition [3] | inhibition [4] | inhibition [5] | inhibition [6] | inhibition [7] | inhibition [8] | inhibition [9] | inhibition [10] | inhibition [11] | inhibition [12] | IC50 [13] [nM] | IC50 [14] [nM] | IC50 [15] [nM] | IC50 [16] [nM] | IC50 [17] [nM] | IC50 [18] [nM] |
| --- | --- | --- | --- | --- | --- | --- | --- | --- | --- | --- | --- | --- | --- | --- | --- | --- | --- | --- |
| C[C@H]1O[C@H]2C[C@H](NC(=O)OCc3ccccc3)C(=O)N2[C@@H]1C#N | 10% | 10% | inactive | inactive | inactive | inactive | inactive | 10% | inactive | inactive | inactive | inactive | – | – | – | – | – | – |
| N#C[C@@H]1CS[C@H]2C[C@@H](NC(=O)OCc3ccccc3)C(=O)N12 | – | – | – | inactive | inactive | inactive | – | – | – | inactive | inactive | inactive | 2000 | 500 | 2500 | 200 | 1300 | 700 |
| N#CC1CCSC2CC(NC(=O)OCc3ccccc3)C(=O)N12 (racemic) | inactive | inactive | 10% | inactive | inactive | inactive | inactive | inactive | inactive | inactive | inactive | inactive | – | – | – | – | – | – |
